Experimental data as given in publication PMC6045484 (ACS Omega, 2018).
≈ marks a conversion by molar mass, not a printed value. Entries after “also recorded” stand apart in the source; their conditions may differ.

Experiments:
[1] = tested on: M. intracellulare (ATCC23068); test: in vitro antibacterial activity, modified alamarBlue procedure; assay type: cell-based, Mycobacterium intracellulare; details: Mycobacterium intracellulare; for IC50: ATCC23068, read-out: IC50 (concentration that affords 50% growth inhibition), M. intracellulare; for MBC: ATCC23068, read-out: MBC (minimum bactericidal concentration), M. intracellulare; for MIC: ATCC23068, read-out: MIC, M. intracellulare
Method in brief: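 Modified alamarBlue microplate method. Test compound serially diluted in 20% DMSO/saline, duplicate wells, up to 20 μg/mL. Inoculum 2.0 × 10^6 CFU/mL in Middlebrook 7H9 with OADC, pH 7.3, containing 5% alamarBlue. Incubated 70–74 h at 37 °C, 10% CO2; fluorescence 544ex/590em read before and after. MIC: no blue-to-pink change. MBC by subculturing blue wells on agar. Ciprofloxacin control.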

A. fumigatus ATCC 90906 = test: in vitro antifungal activity; assay type: cell-based, Aspergillus fumigatus; details: Aspergillus fumigatus; for IC50: ATCC90906, read-out: A. fumigatus IC50; for MFC: ATCC90906, read-out: A. fumigatus MFC; for MIC: ATCC90906, read-out: A. fumigatus MIC
Method in brief: (§1)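 Modified NCCLS broth method in Sabouraud dextrose. Inoculum set by OD630 to 1.5 × 10^3 CFU/mL. Test compound serially diluted in 20% DMSO/saline, duplicate wells, up to 20 μg/mL. Incubated 70–74 h at 35 °C; 530 nm read before and after. IC50 is 50% growth inhibition; MIC is no detectable growth. MFC from clear wells subcultured on agar. Amphotericin B control.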

[2] = tested on: P. berghei (sensitive strain); test: blood-schizontocidal activity against P. berghei infection in mice; assay type: in vivo, Plasmodium berghei; details: Swiss mice
Method in brief: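 Swiss mice of either sex (about 15–20 g, same age), six per group, inoculated intraperitoneally on day 0 with 1 × 10^7 infected erythrocytes from a donor mouse. Oral test compound at 100, 50, 25 or 10 mg/kg, CQ diphosphate (10 mg/kg/day × 4) or vehicle started 4 h later, on D0 to D+3. Giemsa tail-blood smears on D+4 and D+7. Curative: parasites eliminated, no relapse, all mice surviving to D+60.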

SA (ATCC29213) = test: in vitro antibacterial activity; assay type: cell-based; details: Staphylococcus aureus; for IC50: ATCC29213, read-out: IC50 (concentration that affords 50% growth inhibition), SA; for MBC: ATCC29213, read-out: MBC (minimum bactericidal concentration), SA; for MIC: ATCC29213, read-out: MIC, SA
Method in brief: (§2)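 Test compound serially diluted in 20% DMSO/saline and plated in duplicate, up to 20 μg/mL. Inoculum in cation-adjusted Mueller–Hinton broth, pH 7.3, set by OD630 to 5 × 10^5 CFU/mL. Incubated 16–20 h at 35 °C; 530 nm read before and after. IC50 is 50% growth inhibition; MIC is no detectable growth. MBC from clear wells subcultured on agar. Ciprofloxacin control.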

P. falciparum (D6) = test: in vitro antimalarial activity, plasmodial LDH; assay type: cell-based, Plasmodium falciparum; details: Plasmodium falciparum, D6, 72 h, read-out: P. falciparum (D6) IC50
P. falciparum (W2) = test: in vitro antimalarial activity, plasmodial LDH; assay type: cell-based, Plasmodium falciparum; details: Plasmodium falciparum, W2, 72 h, read-out: P. falciparum (W2) IC50, CQ-resistant W2 strain, 72 h
Method in brief: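 P. falciparum-infected erythrocytes (2% parasitemia, 2% hematocrit) in RPMI 1640 with 10% human serum and 60 μg/mL amikacin. Exposed to test compound dilutions for 72 h at 37 °C under 90% N2/5% O2/5% CO2. LDH measured with Malstat reagent (30 min, room temperature), then NBT/PES for 1 h in the dark, stopped with 5% acetic acid, read at 650 nm. IC50 from dose-response curves.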

C. albicans ATCC90028 = test: in vitro antifungal activity; assay type: cell-based, Candida albicans; details: Candida albicans; for IC50: ATCC90028, read-out: C. albicans IC50; for MFC: ATCC90028, read-out: C. albicans MFC; for MIC: ATCC90028, read-out: C. albicans MIC
Method in brief: as §1

MRSA (ATCC33591) = test: in vitro antibacterial activity; assay type: cell-based, methicillin-resistant Staphylococcus aureus; details: Staphylococcus aureus, ATCC33591|MRSA, read-out: MIC, MRSA
Method in brief: as §2

[3] = tested on: SK-MEL, KB, BT-549, SK-OV-3, VERO and LLC-PK1 cells; test: cytotoxicity, neutral red uptake assay; assay type: cell-based, mammalian; details: highest test concentration 4760 ng/mL
Method in brief: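 Cells seeded at 25 000/well and allowed 24 h to reach confluence. Test compound was then added and incubated 48 h. Viable cells were counted by a modified neutral red uptake method. The panel was four human cancer lines and two noncancerous mammalian kidney lines. Doxorubicin served as positive control and DMSO as negative control.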

C. neoformans ATCC90113 = test: in vitro antifungal activity; assay type: cell-based, Cryptococcus neoformans; details: Cryptococcus neoformans; for IC50: ATCC90113, read-out: C. neoformans IC50; for MFC: ATCC90113, read-out: C. neoformans MFC; for MIC: ATCC90113, read-out: C. neoformans MIC
Method in brief: as §1

[4] = tested on: L. donovani promastigotes; test: in vitro antileishmanial activity, alamarBlue assay; assay type: cell-based, Leishmania donovani; details: Leishmania donovani, 48 h

Structure (SMILES) | IC50 [1] | MBC [1] | MIC [1] | IC50 (A. fumigatus ATCC 90906) | MFC (A. fumigatus ATCC 90906) | MIC (A. fumigatus ATCC 90906) | P. berghei blood-schizontocidal activity (mice cured/treated) ([2]; 25 mg/kg/day × 4, oral) | P. berghei blood-schizontocidal activity (mice cured/treated) ([2]; 50 mg/kg/day × 4, oral) | P. berghei blood-schizontocidal activity (mice cured/treated) ([2]; 100 mg/kg/day × 4, oral) | IC50 (SA (ATCC29213)) | MBC (SA (ATCC29213)) | MIC (SA (ATCC29213)) | IC50 (P. falciparum (D6)) | IC50 (P. falciparum (W2)) | IC50 (C. albicans ATCC90028) | MFC (C. albicans ATCC90028) | MIC (C. albicans ATCC90028) | MIC (MRSA (ATCC33591)) | cytotoxicity CTX [3] | IC50 (C. neoformans ATCC90113) | also measured
CCCCCCOc1c(OC)cc(NC(C)CCCNC(=O)C(N)CCCCN)c2nc(C(C)(C)C)ccc12 (centres unmarked) [compound 99, 2,6-Diamino-N-(4-(2-tert-butyl-5-(hexyloxy)-6-methoxyquinolin-8-ylamino)-pentyl)hexanamide] | > 20 µg/mL | > 20 µg/mL | > 20 µg/mL | > 20 µg/mL | > 20 µg/mL | > 20 µg/mL | inactive (0/6) | suppressive activity; also recorded: active (3/6) | 100% cure and curative (6/6) | > 20 µg/mL | > 20 µg/mL | > 20 µg/mL | 0.09 µg/mL (≈ 0.166 µM) | 0.036 µg/mL (≈ 0.0662 µM) | > 20 µg/mL | > 20 µg/mL | > 20 µg/mL | > 20 µg/mL | NC (NC, not cytotoxic up to 4760 ng/mL (4.76 μg/mL)) | 18.6 µg/mL (≈ 34.3 µM) | MFC (C. neoformans ATCC90113): > 20 µg/mL; MIC (C. neoformans ATCC90113): > 20 µg/mL
CCCCCCCOc1c(OC)cc(NC(C)CCCNC(=O)C(N)CCCNC(=N)N)c2nc(C(C)(C)C)ccc12 (centres unmarked) [compound 111, 2-Amino-N-(4-(2-tert-butyl-5-(heptyloxy)-6-methoxyquinolin-8-ylamino)pentyl)-5-guanidinopentanamide] | > 20 µg/mL | > 20 µg/mL | > 20 µg/mL | > 20 µg/mL | > 20 µg/mL | > 20 µg/mL | inactive (0/6) | 100% cure and curative (6/6) | 100% cure and curative (6/6) | > 20 µg/mL | > 20 µg/mL | > 20 µg/mL | 0.39 µg/mL (≈ 0.666 µM) | 0.24 µg/mL (≈ 0.41 µM) | > 20 µg/mL | > 20 µg/mL | > 20 µg/mL | > 20 µg/mL | NC (NC, not cytotoxic up to 4760 ng/mL (4.76 μg/mL)) | 13.2 µg/mL (≈ 22.6 µM) | MFC (C. neoformans ATCC90113): > 20 µg/mL; MIC (C. neoformans ATCC90113): > 20 µg/mL
CCCCCCCCOc1c(OC)cc(NC(C)CCCNC(=O)C(N)Cc2ccccc2)c2nc(C(C)(C)C)ccc12 (centres unmarked) [compound 121, 2-Amino-N-(4-(2-tert-butyl-6-methoxy-5-(octyloxy)quinolin-8-ylamino)pentyl)-3-phenylpropanamide] | > 20 µg/mL | > 20 µg/mL | > 20 µg/mL | > 20 µg/mL | > 20 µg/mL | > 20 µg/mL | inactive (0/6) | suppressive activity; also recorded: active (3/6) | 100% cure and curative (6/6) | 7.79 µg/mL (≈ 13.2 µM) | > 20 µg/mL | > 20 µg/mL | > 4.76 µg/mL | > 4.76 µg/mL | > 20 µg/mL | > 20 µg/mL | > 20 µg/mL | > 20 µg/mL | NC (NC, not cytotoxic up to 4760 ng/mL (4.76 μg/mL)) | 17.3 µg/mL (≈ 29.3 µM) | IC50 ([4]; read-out: L. donovani IC50, promastigotes, 48 h): 11.8 µg/mL (≈ 20 µM); IC90 ([4]; read-out: L. donovani IC90, promastigotes, 48 h): 28.7 µg/mL (≈ 48.5 µM); MFC (C. neoformans ATCC90113): > 20 µg/mL; MIC (C. neoformans ATCC90113): > 20 µg/mL
